In ChEMBL document CHEMBL2331153, “Structural investigation and biological activity of sesquiterpene lactones from the traditional Chinese herb Inula racemosa” (J Nat Prod, 2013):
Converted amounts (≈) assume the structure as drawn. The source made the active and inactive calls. No cut-off for these calls is given here.

Tests used:
Assay type in all cases: functional, cell-based
HepG2 = test: Antiproliferative activity against human HepG2 cells assessed as inhibition of cell proliferation after 72 hrs by CCK8 assay; conditions: HepG2, 72 h
Method in brief: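 HepG2 cells maintained in DMEM with 10% FBS and penicillin/streptomycin at 37 °C, 5% CO2. After overnight adherence, compound exposure lasted 72 h. Viable cells detected with CCK-8 (2 h incubation) by absorbance at 450 nm. Positive control was mitomycin. Assays in duplicate.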

HT-1080 = test: Antiproliferative activity against human HT1080 cells assessed as inhibition of cell proliferation after 72 hrs by CCK8 assay; conditions: HT-1080, 72 h
Method in brief: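 HT1080 fibrosarcoma cells cultured in alpha-MEM with 10% FBS and penicillin/streptomycin, 37 °C, 5% CO2. Seeded, allowed to adhere overnight, then incubated with compound for 72 h. CCK-8 added for 2 h, then A450 read. Mitomycin was the positive control. Duplicate experiments.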

A549 = test: Antiproliferative activity against human A549 cells assessed as inhibition of cell proliferation after 72 hrs by CCK8 assay; conditions: A549, 72 h
Method in brief: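 A549 cells grown in RPMI 1640 with 10% FBS and penicillin/streptomycin at 37 °C, 5% CO2. Cells adhered overnight, then treated with compound for 72 h. CCK-8 added for 2 h at 37 °C, absorbance read at 450 nm. Mitomycin served as positive control. Run in duplicate.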

HUVEC [1] = test: Antiproliferative activity against human HUVEC assessed as inhibition of cell proliferation after 72 hrs by CCK8 assay
Method in brief: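 HUVECs at passages 2–6 grown in endothelial cell medium with 0.03 mg/mL endothelial cell growth supplement, 10% FBS, 0.1 mg/mL heparin and penicillin/streptomycin. Cells adhered overnight, then compound added for 72 h at 37 °C, 5% CO2. CCK-8 added for 2 h and absorbance read at 450 nm. Mitomycin positive control; duplicates.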

HUVEC [2] = test: Antiangiogenic activity against human HUVEC assessed as inhibition of endothelial cell tube formation at 1 ug/ml after 22 hrs by Matrigel assay
Method in brief: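 HUVECs (passages 2–6) seeded at 25 000 cells/well onto a Matrigel layer and exposed to compound for 22 h; images taken 22 h after plating at ×40. Capillary tube formation scored as total length of capillary structures in two representative fields per experiment. Colchicine served as positive control.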

Compound	IC50 (HepG2) [µg/mL]	IC50 (HT-1080) [µg/mL]	IC50 (A549) [µg/mL]	IC50 (HUVEC [1]) [µg/mL]	inhibition (HUVEC [2])
C[C@@H]1C(=O)O[C@@H]2C[C@@]3(C)CCC[C@H](C)[C@@]34O[C@H]4[C@H]12 [DIHYDROEPOXYALANTOLACTONE]	25.3 (≈ 101 µM)	17.4 (≈ 69.5 µM)	16.2 (≈ 64.8 µM)		
C[C@@H]1C(=O)O[C@@H]2C[C@@]3(C)CCC[C@]4(CO4)[C@@H]3C[C@H]12	> 50	> 50	> 50		
C=C1C(=O)O[C@@H]2C[C@@]3(C)CCC[C@H](C)C3=C[C@H]12 [HELENINE]	1.3 (≈ 5.6 µM)	0.696 (≈ 3 µM)	0.55 (≈ 2.37 µM)	2.4 (≈ 10.3 µM)	Active
C=C1C(=O)O[C@@H]2C[C@@]3(C)CCC[C@H](C)[C@@]34O[C@H]4[C@H]12	2.73 (≈ 11 µM)	1.32 (≈ 5.32 µM)	1.59 (≈ 6.4 µM)		
C=C1C[C@H](O)C[C@]2(C)C[C@H]3OC(=O)[C@H](C)[C@H]3C[C@@H]12	> 50	> 50	> 50		
C[C@@H]1C(=O)O[C@@H]2C[C@@]3(C)CCC[C@H](C)C3=C[C@]12O [RACEMOSALACTONE C]	> 50	> 50	27.8 (≈ 111 µM)		
C=C1CCC[C@]2(C)C[C@H]3OC(=O)[C@@H](C)[C@H]3C[C@@H]12 [DIHYDROISOALANTOLACTONE]	> 50	> 50	> 50		
C[C@@H]1C(=O)O[C@@H]2C[C@@]3(C)C[C@@H](O)C[C@H](C)C3=C[C@H]12	26.1 (≈ 104 µM)	20.1 (≈ 80.3 µM)	24.8 (≈ 99.1 µM)		
C[C@H]1C(=O)O[C@@H]2CC3=C[C@@H](O)C[C@H](C)[C@@]3(C)C[C@@H]21 [RACEMOSALACTONE E]	> 50	> 50	38.6 (≈ 154 µM)		
C=C1C(=O)O[C@@H]2C[C@@]3(C)CCCC(=C)[C@]3(O)C[C@H]12 [TELEKIN]	8.14 (≈ 32.8 µM)	3.5 (≈ 14.1 µM)	4.27 (≈ 17.2 µM)		
C=C1C(=O)O[C@@H]2C[C@@]3(C)CCC[C@H](C)[C@]3(O)C[C@H]12 [RACEMOSALACTONE A]	2.76 (≈ 11 µM)	1.88 (≈ 7.51 µM)	1.51 (≈ 6.03 µM)		
C[C@@H]1C2=C[C@H]3[C@@H](C[C@@]2(C)CC[C@@H]1O)OC(=O)[C@@H]3C	> 50	> 50	> 50		
C[C@@H]1CCC[C@]2(C)C[C@@H]3OC(=O)C(CO)=C3C=C12 [MACROPHYLLILACTONE E]	31.2 (≈ 126 µM)	28.5 (≈ 115 µM)	16.2 (≈ 65.3 µM)		
C=C1C(=O)O[C@@H]2C[C@@]3(C)CCCC(C)=C3C[C@H]12 [ALLOALANTOLACTONE]	3.57 (≈ 15.4 µM)	3.87 (≈ 16.7 µM)	2.67 (≈ 11.5 µM)		
C[C@H]1CCC[C@]2(C)C[C@H]3OC(=O)[C@](C)(O)[C@H]3C=C12	> 50	> 50	> 50		
C=C1C(=O)O[C@@H]2C[C@@]3(C)CCCC(=C)[C@@H]3C[C@H]12 [ISOALANTOLACTONE]	1.77 (≈ 7.62 µM)	0.795 (≈ 3.42 µM)	0.38 (≈ 1.64 µM)	2.5 (≈ 10.8 µM)	Active
C=C1C[C@H](O)C[C@]2(C)C[C@H]3OC(=O)[C@@H](C)[C@H]3C[C@@H]12	> 50	> 50	> 50		
C[C@@H]1C2=C[C@H]3[C@@H](C[C@@]2(C)CC[C@@H]1O)OC(=O)[C@@]3(O)CCl [RACEMOSALACTONE B]	> 50	> 50	37.3 (≈ 124 µM)		
C=C1C(=O)O[C@@H]2C[C@@]3(C)CC[C@@H](O)C(=C)[C@@H]3C[C@H]12 [ISOTELEKIN]	4.19 (≈ 16.9 µM)	2.44 (≈ 9.83 µM)	1.47 (≈ 5.92 µM)		
CC1=C2C[C@@H]3[C@H](C)C(=O)O[C@@H]3C[C@@]2(C)CCC1=O	> 50	> 50	22.5 (≈ 90.8 µM)		
C[C@@H]1C(=O)O[C@@H]2C[C@@]3(C)CCC[C@H](C)C3=C[C@H]12	> 50	> 50	24.8 (≈ 106 µM)		
C=C1C[C@H](O)C[C@]2(C)C[C@H]3OC(=O)[C@](C)(O)[C@H]3C[C@@H]12 [RACEMOSALACTONE D]	> 50	> 50	> 50		
C=C1C(=O)O[C@@H]2C[C@@]3(C)CCC[C@]4(CO4)[C@@H]3C[C@H]12	3.78 (≈ 15.2 µM)	3.51 (≈ 14.1 µM)	2.65 (≈ 10.7 µM)		
CO[C@@]12[C@H](COC(N)=O)C3=C(C(=O)C(C)=C(N)C3=O)N1C[C@@H]1N[C@@H]12 [MITOMYCIN]	0.14 (≈ 0.419 µM)	0.15 (≈ 0.449 µM)	0.54 (≈ 1.62 µM)		
